Autophagy mod = autophagy modulation, high-content screen | MEF GFP-LC3 puncta imaging; test concentration mostly 10 µM | calls only at 10 µM (by protocol) | 190,000 compounds, 0.98% hits | AID 463193;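 active = percentage of spot-positive cells more than 3 SD above its plate mean, without a fluorescence outlier flag or 80% toxicity; inconclusive = no clear call, values can overlap the other calls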;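 note: spot-positive cell cutoff set from DMSO-treated cells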
Rad51 HR inh = Rad51 (human) homologous recombination inhibition; Q06609; hRad51 DNA strand exchange, fluorescence dequenching; inhibition, % at 10 µM; 200,000 compounds, 0.085% hits; AID 1385;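 active = inhibition above 40% at the single screening dose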;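 note: 0% = DMSO control wells and 100% = blanks with heterologous ssDNA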
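Material: hRad51 filaments on single-stranded DNA; Reagent: Donor/quencher-labelled 47-bp dsDNA substrate; Compound: 10 µM final, single point; Schedule: 37 °C 15-min filament assembly, 30-min compound preincubation, 15-min exchange; Technique: FRET fluorescence, excitation 485 nm, emission 520 nm; Benchmarks: control wells and blank wells on each plate.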
WT yeast gro inh = growth inhibition of WT yeast, mitochondrial fusion screen. 190,000 compounds, 2.1% hits. AID 1362. inhibition, % at 10 µM. mitochondrial fusion phenotypic screen, WT strain; in the data active = inhibition above about 58%; tested in S. cerevisiae
SKKanGAS inh = SKKanGAS growth inhibition; 300,000 compounds, 1.3% hits; AID 1662; inhibition, % at 7.5 µM; S. pyogenes SKKanGAS, kanamycin growth, BacTiter-Glo, 6 h;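 active = mean replicate score, as percent of positive control median, at least 50; inconclusive = mean below 50 but one replicate at or above 50; inactive = mean and every replicate below 50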;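 note: strain carries kanamycin resistance gene driven by streptokinase promoter and grows in 40 µg/ml kanamycin; loss of luminescence reflects streptokinase promoter inhibition or plain growth inhibition; 0% = median of DMSO wells and 100% = positive control at its reference dose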
Insulin prom up = MIN6 insulin promoter up-regulation. MIN6 insulin promoter-GFP reporter, high-content imaging; active compounds read high. 190,000 compounds, 0.3% hits. z-score at 5 µM;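 active = z-score above 3 at 5 µM with at least 500 cells counted in the well; inconclusive = wells under 500 cells, flagged as cytotoxic or low count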
KCC2 mod = modulators of human KCC2 chloride dependent transport. 190,000 compounds, 2.2% hits. B-score of Tl+ flux slope (higher = more flux/activation; lower = inhibition) at 10 µM. KCC2 cells, thallium flux FluoZin-2 fluorescence. Q9H2X9;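 active = thallium flux slope and its plate-corrected score both differing from the plate sample mean at a set confidence after two filtering rounds, in either direction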;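 note: slope of fluorescence scaled to starting intensity during 10 to 20 s after thallium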
KCC2 secondary = KCC2 (human) modulation, secondary assay; shares compounds with KCC2 mod; HEK293-KCC2, thallium flux, FluoZin2 fluorescence; active compounds read high; normalised thallium flux (F/F0 slope) at 10 µM; 3,700 compounds, 15% hits; AID 1713;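 active = thallium flux slope above the same plate's solvent-only control mean plus 3 SD; inconclusive = the two replicate wells disagree; inactive = no significant difference from solvent-only control wells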
KCC2 bumet counter = thallium flux despite bumetanide block in KCC2 cells, secondary assay 3. shares compounds with KCC2 mod. HEK293-KCC2 + bumetanide/ouabain, thallium flux FluoZin2; active compounds read high. normalized thallium flux at 10 µM. 3,700 compounds, 49% hits. AID 1714;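 active = thallium entry rate above the same plate's blocked-transporter control wells by more than 3 SD; inconclusive = the two repeat wells disagree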;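 note: raw slope of fluorescence over initial fluorescence between 10 and 20 s after thallium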
KCC2 secondary2 = confirmation of human KCC2 transport modulators | HEK293-KCC2, thallium flux FluoZin2 fluorescence; actives lie on both sides; F/F0 rise rate, 10–20 s post-thallium | AID 1715 | normalized thallium flux at 10 µM | shares compounds with KCC2 mod | 3,700 compounds, 23% hits;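 active = thallium flux slope more than 3 SD above or below the plate's solvent-only control mean, mostly below; inconclusive = the two repeat wells disagreed; inactive = no significant shift from solvent-only controls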;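 note: raw slope with 0.1% DMSO as baseline and bumetanide as block control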
HEK counter1 = acts in parental HEK cells, KCC2 counter-screen | shares compounds with KCC2 mod | HEK293 parental cells, thallium flux FluoZin2, ouabain; baseline-ratio fluorescence slope, 10–20 s after thallium | thallium flux rate (normalised fluorescence) at 10 µM | 3,700 compounds, 46% hits | AID 1716;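 active = thallium flux rate significantly above the same plate's solvent-only control wells, beyond their mean plus 3 SD; inconclusive = the two replicate wells gave conflicting results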
KCC2 retest ouab = modulates human KCC2 on retest with ouabain; HEK293-KCC2, thallium flux FluoZin2 fluorescence; bidirectional: low = inhibitor, high = activator; 3,700 compounds, 48% hits; raw Tl+ flux slope (below DMSO = inhibition, above = activation) at 10 µM; shares compounds with KCC2 mod;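 active = thallium flux slope beyond 3 SD from same-plate DMSO control mean in most replicates, usually higher, sometimes lower; inconclusive = repeat tests gave conflicting results; inactive = no significant difference from controls in most replicates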;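 note: slope of initial-normalized fluorescence between seconds 10 and 20 after thallium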
HEK293 Tl flux2 = parental HEK flux effect, counter-screen 2; shares compounds with KCC2 mod; HEK293 parental, thallium flux FluoZin-2 fluorescence slope; thallium flux slope at 10 µM; 3,700 compounds, 33% hits;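 active = thallium flux slope above the same plate's solvent-control mean plus 3 SD in both duplicate wells; inconclusive = duplicate wells that disagreed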;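 note: run without ouabain in cells lacking the KCC2 cotransporter; slope of fluorescence scaled to its starting value between 10 and 20 s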
An asterisk follows results filed as active; i = inactive; u = inconclusive; x = no result given. Shown are actives, neighbours in structure and some others; about 4.2% of the full set was active somewhere.

SMILES | Autophagy mod | Rad51 HR inh | WT yeast gro inh | SKKanGAS inh | Insulin prom up | KCC2 mod | KCC2 secondary | KCC2 bumet counter | KCC2 secondary2 | HEK counter1 | KCC2 retest ouab | HEK293 Tl flux2
CCOC(=O)C1C(c2cccc([N+](=O)[O-])c2)C2C(=O)NN=C2CC1(C)O (centres undefined) | i | -9 | -12 | 2 | 1.6 | 0.49 | x | x | x | x | x | x
Cc1ccc(CNC(=O)c2nn(C)c(C)c2[N+](=O)[O-])cc1 | i | 26 | 8 | -11 | u | x | x | x | x | x | x | x
Oc1ccc2ccccc2c1/C=N/Nc1ccccc1 | i | 0 | 0 | 1 | -0.21 | -0.077 | x | x | x | x | x | x
COc1cc(OC)cc(C(=O)NCCC(c2ccccc2)c2ccccc2)c1 | x | x | x | 27 | x | x | x | x | x | x | x | x
O=C(NCc1ccc2c(c1)OCO2)c1ccc(S(=O)(=O)N2CCOCC2)cc1 | i | 3 | 5 | -10 | -0.59 | -0.066 | x | x | x | x | x | x
Cc1ccc(C(=O)N2CCCC2)cc1Br | i | -8 | 8 | 8 | 0.21 | -3.1* | 0.0096 | u | 0.034 | 0.0077 | 0.021 | 0.011
Cn1cnnc1Sc1ccc(/C=C(\CCC(=O)O)c2nc3ccccc3s2)cc1[N+](=O)[O-] | i | 2 | -16 | 6 | 0.91 | -6.8* | 0.0057 | 0.0048 | 0.025* | 0.0059* | 0.014* | 0.0097
COc1ccc(OCc2nnc(SCC(=O)NC3CCCCC3)o2)cc1 | x | x | x | -6 | x | x | x | x | x | x | x | x
Cc1ccc(/C(O)=C2\C(=O)C(=O)N(CC(C)O)C2c2ccccn2)cc1 (centres undefined) | i | -31 | -20 | -1 | 0.65 | -0.51 | x | x | x | x | x | x
Cc1cc(C)n(C(=O)/C(C#N)=C/N(C)C)n1 | i | 7 | -13 | -5 | -0.65 | 0.023 | x | x | x | x | x | x
Cc1ccc(OCC(=O)Nc2ccccc2[N+](=O)[O-])c(Br)c1 | i | -3 | 9 | 2 | 0.3 | 0.61 | x | x | x | x | x | x
COc1ccc(/C=C/C(=O)NC(=S)Nc2ccccc2)cc1OC | x | x | x | 1 | x | x | x | x | x | x | x | x
CCOC(=O)c1sc(NNC(=O)c2ccc(C)cc2)nc1C | x | 8 | x | 0 | -0.86 | 0.24 | x | x | x | x | x | x
COc1ccc(NC(=O)CN(C)C(=O)CSCc2ccc(C)cc2)cc1 | x | x | x | 13 | x | x | x | x | x | x | x | x
COCCCC1CCN(C(=O)C2CCC(=O)N(Cc3cccc(F)c3)C2)CC1 (centres undefined) | x | x | x | -2 | x | x | x | x | x | x | x | x
CCOC(=O)c1[nH]c(C)c(C(=O)OCC(=O)Nc2sc3c(c2C#N)CCCCC3)c1C | i | -4 | 2 | -15 | 0.3 | -0.27 | x | x | x | x | x | x
Cc1cc(C)nc(SC2=CS(=O)(=O)c3ccccc32)n1 | i | -7 | -5 | 0 | x | -0.081 | x | x | x | x | x | x
CCOc1ccc(C2C(C(=O)c3ccco3)=C(O)C(=O)N2CCN2CCOCC2)cc1OCC (centres undefined) | x | x | x | -1 | x | x | x | x | x | x | x | x
O=C(NC(=S)NCCO)c1sc2ccccc2c1Cl | i | 36 | 5 | -2 | 1.2 | 3.7* | 0.0088 | 0.011* | 0.032 | 0.015* | 0.019 | 0.012
O=C(CSc1ccccc1C(=O)NCc1ccccc1)NC1CCCCCCC1 | i | 3 | 8 | 5 | 0.76 | -4* | 0.0069 | u | 0.021* | 0.0067 | u | 0.011
CC(=O)c1ccc(NC(=O)COC(=O)CCc2ccc(S(=O)(=O)N3CCOCC3)cc2)cc1 | x | -2 | x | 8 | -0.17 | x | x | x | x | x | x | x
COc1ccc(NC2CCCN(C(=O)c3ccccc3C(F)(F)F)C2)cc1 (centres undefined) | x | x | x | -2 | x | x | x | x | x | x | x | x
CCCCCCCCNC(=O)C(CCC(=O)OCc1ccccc1)NC(C)=O (centres undefined) | i | 2 | 0 | -4 | x | x | 0.0056 | 0.0043 | 0.023* | u | 0.013* | 0.0099
COc1cccc(C(=O)NC2CC3CCCC(C2)N3S(=O)(=O)c2ccccc2)c1 (centres undefined) | x | 14 | x | -13 | -0.98 | x | x | x | x | x | x | x
O=C(NCC1CCCO1)c1cc2cc(Cl)ccc2[nH]1 (centres undefined) | x | x | x | 0 | x | x | x | x | x | x | x | x
SMILES | Autophagy mod | Rad51 HR inh | WT yeast gro inh | SKKanGAS inh | Insulin prom up | KCC2 mod | KCC2 secondary | KCC2 bumet counter | KCC2 secondary2 | HEK counter1 | KCC2 retest ouab | HEK293 Tl flux2
CCN(CC)c1ccc(NC(=O)COC(=O)COc2ccccc2[N+](=O)[O-])cc1 | i | 8 | -12 | 0 | x | -6.8* | 0.0096 | 0.0058 | 0.035 | 0.0039 | 0.019 | 0.012
COc1ccc(C(=O)NNC(=O)C(=O)NCc2ccccc2)cc1 | i | -5 | -3 | -3 | 0.18 | x | 0.016 | 0.019* | 0.029 | 0.017* | 0.022* | 0.018*
Cn1c(O)c(N=NC(=S)Nc2ccccc2F)c2cc(S(=O)(=O)N3CCOCC3)ccc21 | i | 15 | 74* | u | -1 | 37* | 0.016* | 0.056* | 0.036 | u | 0.044* | u
CCn1c(O)c(N=NC(=S)NCC2CCCO2)c2ccccc21 (centres undefined) | i | 0 | 16 | 14 | -0.89 | 53* | 0.0071 | 0.078* | 0.058* | 0.055* | 0.067* | 0.056*
CCOC(=O)c1cccc(NC(=O)Cn2c(CC(=O)N3CCCC3)nc3ccccc32)c1 | i | -2 | 30 | 3 | 0.96 | 0.85 | x | x | x | x | x | x
O=C(COc1ccc2ccccc2c1)Nc1cccc(C(=O)Nc2ccccc2C(=O)O)c1 | i | x | -19 | 55* | 1.6 | -4.7* | u | 0.0055 | 0.024* | u | 0.014* | u
O=C1NC(=S)N(c2cccc(Cl)c2)C12CCCCC2 | i | 0 | 13 | 4 | -0.02 | 4.6* | 0.0071 | 0.011* | 0.029 | 0.013* | 0.02 | 0.012*
CCCn1c(SCC(=O)N2CCCCC2)nnc1-c1ccco1 | i | -2 | -16 | 3 | 0.03 | 5.6* | 0.0084 | 0.0061 | 0.032 | 0.0074 | 0.022 | 0.0097

Screening data deposited in PubChem by several laboratories.
